Measurements as given in ChEMBL document CHEMBL1121494, “Prostaglandins and congeners. 22. Synthesis of 11-substituted derivatives of 11-deoxyprostaglandins E1 and E2. Potential bronchodilators” (1980).

Test system: Cavia porcellus
Experiment: Relative potency against bronchoconstrictions, induced by intravenous administration of histamine at doses […] in guinea pig.
Format: functional
Outline: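 Anesthetized guinea pigs (intraperitoneal urethane), curarized with iv gallamine; modified Konzett-Rossler set-up. Bronchoconstriction provoked by iv histamine or serotonin at 5.6-22.5 μg/kg, doses giving a 20 to 50 cm water rise in tracheal pressure; 12 s iv injections repeated every 5 min. Test compounds given iv. Broncholytic activity scored in at least four animals per spasmogen per dose level, expressed as potency relative to l-PGE₂.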

SMILES	Relative potency
CCCCCC(C)(O)/C=C/[C@H]1[C@H](SCCO)CC(=O)[C@@H]1CCCCCCC(=O)O (mixture of isomers)	16
CCCCC[C@H](O)/C=C/[C@H]1C(SCC(=O)OCC)CC(=O)[C@@H]1C/C=C\CCCC(=O)OC (some centres undefined)	3
CCCCC[C@H](O)/C=C/[C@H]1C(SCCCS)CC(=O)[C@@H]1C/C=C\CCCC(=O)OC (some centres undefined)	9
CCCCC[C@H](O)/C=C/[C@H]1C(Sc2cccc(O)c2)CC(=O)[C@@H]1C/C=C\CCCC(=O)OC (some centres undefined)	0.2
CCCCC[C@H](O)/C=C/[C@H]1[C@H](SCCO)CC(=O)[C@@H]1C/C=C\CCCC(=O)OC (racemic)	30
CCCCC[C@H](O)/C=C/[C@H]1C(SCCN)CC(=O)[C@@H]1C/C=C\CCCC(=O)OC (some centres undefined)	0.3
CCCCC[C@@H](O)/C=C/[C@H]1[C@H](SCCO)CC(=O)[C@@H]1C/C=C\CCCC(=O)OC	19
CCCCC[C@H](O)/C=C/[C@H]1C(SCCN(C)C)CC(=O)[C@@H]1C/C=C\CCCC(=O)OC (some centres undefined)	14
CCCCCC(O)CSC1CC(=O)[C@H](C/C=C\CCCC(=O)OC)[C@H]1/C=C/[C@H](O)CCCCC (some centres undefined)	<0.2
CCCCC[C@H](O)/C=C/[C@H]1[C@H](OCCO)CC(=O)[C@@H]1CCCCCCC(=O)O (racemic)	14
CCCCC(O)C/C=C/[C@H]1[C@H](SCCO)CC(=O)[C@@H]1CCCCCCC(=O)O (mixture of isomers)	24
CCCCC[C@H](O)/C=C/[C@H]1C(SCCN(CC)CC)CC(=O)[C@@H]1C/C=C\CCCC(=O)OC (some centres undefined)	22
CCCCC[C@H](O)/C=C/[C@H]1C(SCCC)CC(=O)[C@@H]1C/C=C\CCCC(=O)OC (some centres undefined)	<0.2
CCCCC[C@H](O)/C=C/[C@H]1C(SCCCO)CC(=O)[C@@H]1C/C=C\CCCC(=O)OC (some centres undefined)	0.8
CCCCC[C@H](O)/C=C/[C@H]1C(SCC)CC(=O)[C@@H]1C/C=C\CCCC(=O)OC (some centres undefined)	1
CCCCC(C)(O)C/C=C/[C@H]1[C@H](SCCO)CC(=O)[C@@H]1C/C=C\CCCC(=O)OC (mixture of isomers)	109
CCCCC[C@@H](O)/C=C/[C@H]1[C@@H](SCCO)CC(=O)[C@@H]1C/C=C\CCCC(=O)OC (racemic)	6
CCCCC[C@H](O)/C=C/[C@H]1[C@H](OCCO)CC(=O)[C@@H]1C/C=C\CCCC(=O)OC (racemic)	3
CCCCC[C@H](O)/C=C/[C@H]1C(SCCO)CC(=O)[C@@H]1CCCCCCC(=O)O (some centres undefined)	104
CCCCCC/C=C/[C@H]1[C@H](SCCO)CC(=O)[C@@H]1C/C=C\CCCC(=O)OC (racemic)	14
CCCCC[C@H](O)/C=C/[C@H]1[C@H](SCCO)CC(=O)[C@@H]1C/C=C\CCCC(=O)OC	100
CCCCC[C@H](O)/C=C/[C@H]1C(SCCS)CC(=O)[C@@H]1C/C=C\CCCC(=O)OC (some centres undefined)	0.4
CCCCC[C@H](O)/C=C/[C@H]1[C@@H](SCCO)CC(=O)[C@@H]1C/C=C\CCCC(=O)OC	10
CCCCC[C@H](O)/C=C/[C@H]1[C@H](SCCO)CC(=O)[C@@H]1C/C=C\CCCC(=O)O	55
CCCCC[C@H](O)/C=C/[C@H]1C(SCC(=O)O)CC(=O)[C@@H]1C/C=C\CCCC(=O)OC (some centres undefined)	0.1
CCCCC[C@H](O)/C=C/[C@H]1C(SCC(O)CO)CC(=O)[C@@H]1C/C=C\CCCC(=O)OC (some centres undefined)	11
CCCCC[C@H](O)/C=C/C1CCC(=O)[C@@H]1C/C=C\CCCC(=O)O (some centres undefined)	92
CCCCC[C@H](O)/C=C/[C@H]1C(SCC(C)O)CC(=O)[C@@H]1C/C=C\CCCC(=O)OC (some centres undefined)	2
CCCCC[C@H](O)/C=C/[C@H]1[C@H](O)CC(=O)[C@@H]1C/C=C\CCCC(=O)O [DINOPROSTONE]	570
